# An excerpt weighted towards active compounds, which were near 5.4% of everything screened.
# PostGolgi ctrl = growth inhibition of yeast control strain, primary screen, counter-screen for post-Golgi transport modulator project. efflux-deficient yeast background strain, growth absorbance A615, 16 h. inhibition, % at 10 µM. hit rate 5% among 98,000. AID 738, 2007
# E coli WT exp = growth inhibitors of wild-type E. coli, primary screen, strain BW25113, expanded library, OD600. hit rate 0.15% among 98,000. OD600 absorbance. growth inhibition, % at 100 µM. AID 710, 2007;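 active = growth inhibition above about 50% at one test dose, limit read from the data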;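 note: growth measured after 20 h incubation at 37 °C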
# HePTP inh = inhibitors of human HePTP phosphatase, primary screen, biochemical, absorbance, leukemia target. Tyrosine-protein phosphatase non-receptor type 7 (Homo sapiens), P35236. recombinant HePTP phosphatase activity, OD absorbance. inhibition, % at 20 µM. hit rate 0.64% among 110,000; in the data active = inhibition above about 50%;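 note: plate controls were vehicle for no effect and reference inhibitor for full effect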
# Target sequence (P35236 whole entry, looked up): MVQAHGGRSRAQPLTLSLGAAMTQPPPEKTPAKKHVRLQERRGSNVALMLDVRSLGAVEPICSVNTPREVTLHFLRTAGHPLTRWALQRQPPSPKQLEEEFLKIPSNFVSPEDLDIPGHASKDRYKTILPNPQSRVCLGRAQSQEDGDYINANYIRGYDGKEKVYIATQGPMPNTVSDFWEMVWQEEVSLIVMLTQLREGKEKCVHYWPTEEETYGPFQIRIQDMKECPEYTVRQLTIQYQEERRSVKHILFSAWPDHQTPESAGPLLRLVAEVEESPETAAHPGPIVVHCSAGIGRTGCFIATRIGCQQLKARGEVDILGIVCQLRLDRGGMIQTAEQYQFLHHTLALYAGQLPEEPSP
# tolC growth inh = growth inhibitors of E. coli tolC mutant, primary screen, strain BW25113 ΔtolC::kan, 384-well; OD615; growth inhibition, % at 10 µM (by protocol); hit rate 2.2% among 65,000; AID 573, 2007;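 active = growth inhibition at or above a cutoff equal to the mean over every tested compound plus 3 SD, cut at about 60% in these data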;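 note: growth measured after 20 h incubation at 37 °C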
#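 System: E. coli ΔtolC::kan strain BW25113; Buffer or medium: LB broth supplemented with 50 µg/mL kanamycin; Compound: 10 µM final, single dose; Incubation: bacterial growth with compound for 20 h at 37 °C; Signal: A615 absorbance measurement; Evaluation: growth inhibition in percent.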
# PostGolgi yeast = phenotypic screen on post-Golgi transport, primary screen. hit rate 0.9% among 98,000. inhibition, % at 10 µM. AID 739, 2007. post-Golgi transport phenotypic cell assay;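 note: yeast cells grown in 1536-well plates; yeast grown about 18 h at 30C before absorbance read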
# PLAP activator = PLAP enzyme activators, biochemical, luminescence, HTS. Alkaline phosphatase, placental type (Homo sapiens), P05187. purified PLAP enzyme, luminescent substrate read-out; hits give high values. activation fold at 20 µM. hit rate 1.2% among 96,000. AID 696, 2007; in the data active = activation fold above about 2
# * = called active by the depositor; x = no result shown. Cut-off read from the data, not from the text of the source, unless noted: active = inhibition above about 30%; inactive = the rest.
SMILES,PostGolgi ctrl,E coli WT exp,HePTP inh,tolC growth inh,PostGolgi yeast,PLAP activator
COc1cccc(NS(=O)(=O)c2ccc3[nH]cc(C(=O)NCCC(C)C)c(=O)c3c2)c1,41*,2,6,31,9,1
Cc1ccc(C(=O)N(Cc2nc(-c3ccc(C)cc3)no2)C(C)C)cc1,8,-5,-2,-2,0,0.9
Cn1c(=O)[nH]c(=O)c2c1nc(N1CCN(c3cccc(Cl)c3)CC1)n2CCCc1ccccc1,5,-9,4,17,-1,0.8
COc1ccc(-n2nnnc2SCC(=O)Nc2nnc(C)s2)cc1,-11,0,x,x,20,1
Cc1cccc(N2CCN(c3nc4ccccc4n4cnnc34)CC2)c1C,37*,2,6,20,0,1.3
COc1ccccc1C1/C(=C(\O)c2ccc3c(c2)OCCO3)C(=O)C(=O)N1CCCN(C)C (stereo not drawn),x,x,5,1,x,1
Cc1nn2c(N3CCN(C(=O)c4ccco4)CC3)cc(C(C)(C)C)nc2c1-c1ccccc1,91*,1,-8,11,10,1.1
O=C(NCc1cccnc1)C1c2ccccc2C(=O)N1C1CCCCCCC1 (stereo not drawn),34*,-4,-6,4,5,1.1
C=CCN(CC=C)C(=O)C1CC(=O)N(c2ccc(Br)cc2)C1 (stereo not drawn),-14,1,2,-8,-5,1.7
COCCn1c(SCC(=O)c2ccc(CNC(C)=O)o2)nc2ccccc2c1=O,4,1,0,2,6,1.1
COc1cccc(-c2nc(N3CCCCC3)c3ccccc3n2)c1O,x,x,1,8,x,x
Cc1ccc2cc(CN(Cc3ccccc3)Cc3nnnn3C3CCCC3)c(=O)[nH]c2c1,39*,-18,3,73*,-11,1.6
CN(C)CC(=O)Nc1cc(C(F)(F)F)ccc1Cl,8,-5,6,-13,38*,1
O=S(=O)(Nc1ccc(Cl)cc1)c1ccc2c(c1)OCCO2,x,x,-7,x,x,x
CS(=O)(=O)c1ccccc1-c1nc(-c2ccc(C(F)(F)F)cc2)no1,31*,3,x,x,-12,0.9
CC(=O)N(c1ccc(N(C(C)=O)S(=O)(=O)c2cccs2)cc1)S(=O)(=O)c1cccs1,66*,9,3,17,0,1
COc1ccc2c(c1)OC1=C(C(=O)CCC1)C2C1=C(O)CCCC1=O (stereo not drawn),6,1,x,x,-2,1.2
COc1ccc(S(=O)(=O)N2CCC(C(=O)NCCc3ccc4c(c3)OCO4)CC2)cc1,39*,4,-4,9,1,1.3
COC(=O)/C=C(\C)NCCN/C(C)=C/C(=O)OC,x,x,105*,x,x,x
Cc1cc(S(=O)(=O)Nc2ccc3ccccc3c2)c(C)s1,78*,-8,x,x,-11,1
Cc1nn(-c2ccccc2)c(C)c1Sc1ccc(Cl)cc1,x,x,104*,x,x,x
O=C(O)C1Nc2c(C(=O)N3CCCC3)cccc2C2C=CCC12 (stereo not drawn),x,x,94*,x,x,x
Cc1ccc(-c2cc(C(=O)N/N=C\c3cnn(C)c3C)c3ccccc3n2)cc1C,17,2,x,x,-3,2*
Cc1cccc(-n2c(SCc3cc(=O)n4ccsc4n3)nc3ccccc32)c1,33*,-10,-4,15,5,x
Cc1ccc(C)n1/N=C1\NC(=O)CS1,x,x,99*,x,x,x
SMILES,PostGolgi ctrl,E coli WT exp,HePTP inh,tolC growth inh,PostGolgi yeast,PLAP activator
COc1ccc2c(=O)c3c(=O)n(Cc4ccco4)c(-c4cc(OC)c(OC)c(OC)c4)nc3oc2c1,x,x,-3,-10,x,x
CCOC(=O)c1c(C)[nH]c(C(=O)OCC(=O)N2CCN(S(=O)(=O)c3ccccc3)CC2)c1C,3,-9,0,-6,-6,1.3
NS(=O)(=O)c1ccc(CCNC2CC(=O)N(Cc3ccccc3)C2=O)cc1 (stereo not drawn),32*,-4,2,-13,-3,1
COc1ccc(C(=O)Nc2nc(-c3cccs3)cs2)cc1,16,-3,-10,98*,1,0.8
Cc1ccc(C)c(N(CC(=O)NC2CCCC2)C(=O)CCCC(=O)Nc2ccccn2)c1,25,5,13,-4,1,1.8
C=CCSc1n[nH]c(-c2ccc(OCCC)cc2)n1,0,21,0,33,-9,1.2
CCOC(=O)c1ccccc1NC(=O)CSc1nnnn1C1CCCCC1,19,-11,7,72*,14,0.9
CC(C)(C)C1(C)OC(O)(C(Cl)(Cl)Cl)CC1=O (stereo not drawn),x,x,103*,x,x,x
O=C(Nc1nnc(-c2ccccc2)o1)C1CCCCC1,-1,-3,x,x,6,1.1
O=C(NC(Cc1ccccc1)c1ccc2c(c1)OCCCO2)c1ccccc1F (stereo not drawn),9,-8,x,x,4,1.3
COc1ccc(C2C(C(=O)N3CCOCC3)=C(C)NC3=C2C(=O)CC(C)(C)C3)c(OC)c1 (stereo not drawn),17,1,7,-21,16,1.3
Cc1ccc(SCC(=O)N(Cc2nc(-c3ccccc3)no2)C(C)C)cc1,30*,-4,-3,74*,-5,1.2
CCCCCC(=O)N1CCCC(c2nc(-c3ccc(OC)cc3)no2)C1 (stereo not drawn),29,-14,x,x,3,1.5
CCC(CC)C(=O)OCC(=O)Nc1ccc(S(=O)(=O)N2CCOCC2)cc1OC,-1,-1,x,x,2,1.5
O=C(NNC(=O)C(c1ccccc1)c1ccccc1)c1ccc(Cl)cc1,x,x,-5,x,x,x
Cc1ccc(-n2c(C)nc3c(cnn3-c3ccc(C)c(C)c3)c2=O)cc1C,47*,-3,x,x,6,1.5
CCOc1ccc(Cl)cc1/C=c1\sc2nc3ccccc3n2c1=O,x,x,6,x,x,x
Cc1ccc(-c2noc(CN3CCN(c4ccccc4F)CC3)n2)cc1,-3,4,6,84*,-4,0.9
Clc1ccc(-c2nc3cnccn3c2Nc2ccc3c(c2)OCO3)cc1,38*,6,x,x,-3,0.9
O=C(c1cccs1)N1N=C(c2ccccc2)CC1c1ccccc1 (stereo not drawn),69*,-4,0,x,1,1.2
Cc1cc(N=Cc2c(O)n(-c3ccc4c(c3)OCO4)c(=O)c3ccccc23)ccn1,30*,-1,x,-4,0,1.3
Cc1cc2c(c(N)n1)c(=O)oc1ccccc12,6,0,3,20,2,0.9
N#Cc1cc(Oc2cccc3cccnc23)c(-n2nnc3ccccc32)cc1C#N,19,-10,7,11,1,1
CCc1ccc(S(=O)(=O)Nc2cc3c(C(=O)O)c(C)oc3c3ccccc23)cc1,x,x,-1,x,x,x
CCc1nnc(NC(=O)c2ccc(COc3ccc(C)cc3)o2)s1,1,-13,-22,-7,-3,1.2
O=C(O)C1C2C=CC(C2)C1C(=O)OC1CC2CCC1C2 (stereo not drawn),-3,-10,2,-7,0,1.1
COc1ccc(C(c2sc3ncnn3c2O)N2CCN(c3ccccc3F)CC2)cc1OC (stereo not drawn),-2,1,5,18,-7,1.6
Cc1nc2ncnn2c(C)c1CCC(=O)O,-3,5,x,4,-2,0.8
O=C1C(=O)N(Cc2ccccc2)C(c2ccc(Br)cc2)/C1=C(/O)c1ccccc1 (stereo not drawn),x,x,-7,x,x,x
